Converted amounts (≈) assume the structure as drawn.
Assays:
[1] = test system: Mycobacterium tuberculosis; experiment: Antituberculosis activity against Mycobacterium tuberculosis H37Rv ATCC 27294 after 5 days; type: functional; conditions: H37Rv ATCC 27294, 120 h
[2] = test system: Mycobacterium tuberculosis; experiment: Antituberculosis activity against Mycobacterium tuberculosis H37Rv infected in mouse assessed as log reduction of CFU in lung at 150 mg/kg qd for 7 days in a week for 3 weeks; type: functional
How it was run: (§1)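 Acute model: mice infected intranasally day 0 with 10³ H37Rv bacilli; oral dosing began one week post-infection, daily 7 days/week (3 or 4 weeks). Oral vehicle was 0.5% Tween 80/0.5% methyl cellulose for the 3-week study and MEPC (Capmul MCM/Cremophor-RH40/ethanol/pH 6.8 phosphate buffer) for the 4-week study. Lungs homogenized, serial-dilution plated on 7H11 agar for CFU; ethambutol positive control.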

[3] = Intrinsic clearance in rat liver microsomes; type: ADME; conditions: read-out: CLH
How it was run: (§2)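 Compound depletion in human, mouse or rat liver microsomes, quantified by LC/MS/MS. In vitro half-life and hepatic extraction ratio measured, and metabolic clearance predicted from these.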

[4] = Solubility of the compound at pH 6.8 after 24 hrs by shake flask method; type: physicochemical; conditions: buffer
How it was run: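 High-throughput equilibrium shake-flask method. DMSO stock evaporated in filter vials, aqueous buffer added, shaken 24 h on an orbital shaker, then filtered with 30 min further shaking. Filtrate analysed by HPLC.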

[5] = Cmax in mouse at 50 mg/kg, po; type: ADME, organism-based; set-up: dose 50 mg/kg, route oral; conditions: in vivo
[6] = Cytotoxicity against human HepG2 cells; type: cell-based
[7] = Intrinsic clearance in mouse liver microsomes; type: ADME; conditions: read-out: CLH; how it was run: as §2
Mus musculus [8] = experiment: AUC in mouse at 50 mg/kg, po; type: ADME, organism-based; conditions: in vivo
[9] = Tmax in mouse at 50 mg/kg, po; type: ADME, organism-based; conditions: in vivo
Cytochrome P450 3A4 = Cytochrome P450 3A4 (Homo sapiens, UniProt P08684); experiment: Inhibition of CYP3A4 (unknown origin); type: ADME
Cytochrome P450 2D6 = Cytochrome P450 2D6 (Homo sapiens, UniProt P10635); experiment: Inhibition of CYP2D6 (unknown origin); type: ADME
Mus musculus [10] = experiment: Oral bioavailability in mouse at 50 mg/kg; type: ADME, organism-based; conditions: in vivo
[11] = Terminal half life in mouse at 5 mg/kg, iv; type: ADME, organism-based; conditions: in vivo, read-out: beta t1/2 (converted)
How it was run: (§3)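 Mice dosed i.v. at 5 mg/kg (1 mg/mL in 20% 1,2-propanediol, 10% solutol HS15, pH 7.0 buffer). Plasma sampled at 0.02, 0.25, 0.75, 1.5, 3, 8 and 24 h, three mice per time point. Analysed by LC/MS/MS with warfarin as internal standard. Noncompartmental analysis of mean concentration–time profiles.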

[12] = Inhibition of Mycobacterium tuberculosis InhA
[13] = Intrinsic clearance in human liver microsomes; type: ADME; conditions: read-out: CLH; how it was run: as §2
Cytochrome P450 2C9 = Cytochrome P450 2C9 (Homo sapiens, UniProt P11712); experiment: Inhibition of CYP2C9 (unknown origin); type: ADME
[14] = Volume of distribution at steady state in mouse at 5 mg/kg, iv; type: ADME, organism-based; conditions: in vivo, read-out: Vdss; how it was run: as §3
[15] = test system: Mycobacterium tuberculosis; experiment: Antituberculosis activity against Mycobacterium tuberculosis H37Rv infected in mouse assessed as log reduction of CFU in spleen at 100 mg/kg qd for 7 days in a week for 4 weeks; type: functional
How it was run: (§4)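 Mice infected intranasally with 10³ H37Rv bacilli on day 0; from one week post-infection dosed orally daily, 7 days/week for 4 weeks, in MEPC vehicle (Capmul MCM, Cremophor-RH40, ethanol, 50 mM phosphate pH 6.8). Bacterial load in spleen estimated as log CFU by serial-dilution plating on 7H11 agar; ethambutol positive control.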

[16] = AUC in mouse at 25 mg/kg, po; type: ADME, organism-based; conditions: in vivo
How it was run: (§5)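 Plasma sampled at 0.08–24 h, three mice per time point. Plasma extracted with acetonitrile/methanol/acetic acid and quantified by LC/MS/MS (LLOQ 1–3 ng/mL).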

[17] = test system: Mycobacterium tuberculosis; experiment: Antituberculosis activity against Mycobacterium tuberculosis H37Rv infected in mouse assessed as log reduction of CFU in lung at 30 mg/kg qd for 7 days in a week for 4 weeks; type: functional; how it was run: as §1
[18] = test system: Mycobacterium tuberculosis; experiment: Antituberculosis activity against Mycobacterium tuberculosis H37Rv infected in mouse assessed as log reduction of CFU in spleen at 30 mg/kg qd for 7 days in a week for 4 weeks; type: functional; how it was run: as §4
[19] = Tmax in mouse at 25 mg/kg, po; type: ADME, organism-based; conditions: in vivo; how it was run: as §5
[20] = test system: Mycobacterium tuberculosis; experiment: Antituberculosis activity against Mycobacterium tuberculosis H37Rv infected in mouse assessed as log reduction of CFU in lung at 100 mg/kg qd for 7 days in a week for 4 weeks; type: functional; how it was run: as §1
[21] = Plasma clearance in mouse at 5 mg/kg, iv; type: ADME, organism-based; how it was run: as §3
[22] = Cmax in mouse at 25 mg/kg, po; type: ADME, organism-based; set-up: dose 25 mg/kg, route oral; conditions: in vivo; how it was run: as §5
[23] = Oral bioavailability in mouse at 25 mg/kg; type: ADME, organism-based; conditions: in vivo

Cytochrome P450 2D6, sequence (P10635 whole entry): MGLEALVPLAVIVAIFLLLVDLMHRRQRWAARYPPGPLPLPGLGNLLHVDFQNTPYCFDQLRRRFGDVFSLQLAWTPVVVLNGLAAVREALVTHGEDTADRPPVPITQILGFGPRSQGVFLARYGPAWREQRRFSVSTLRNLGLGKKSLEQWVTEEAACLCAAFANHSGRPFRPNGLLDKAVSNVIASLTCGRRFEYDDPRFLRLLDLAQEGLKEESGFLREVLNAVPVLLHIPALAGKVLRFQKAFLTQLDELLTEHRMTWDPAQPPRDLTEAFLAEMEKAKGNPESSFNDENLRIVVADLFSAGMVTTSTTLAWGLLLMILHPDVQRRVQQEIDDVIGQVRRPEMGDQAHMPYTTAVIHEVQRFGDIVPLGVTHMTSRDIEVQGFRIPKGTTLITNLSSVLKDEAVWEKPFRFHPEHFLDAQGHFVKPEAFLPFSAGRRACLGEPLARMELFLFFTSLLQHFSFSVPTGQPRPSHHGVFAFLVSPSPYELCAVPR
Cytochrome P450 3A4, sequence (P08684 whole entry): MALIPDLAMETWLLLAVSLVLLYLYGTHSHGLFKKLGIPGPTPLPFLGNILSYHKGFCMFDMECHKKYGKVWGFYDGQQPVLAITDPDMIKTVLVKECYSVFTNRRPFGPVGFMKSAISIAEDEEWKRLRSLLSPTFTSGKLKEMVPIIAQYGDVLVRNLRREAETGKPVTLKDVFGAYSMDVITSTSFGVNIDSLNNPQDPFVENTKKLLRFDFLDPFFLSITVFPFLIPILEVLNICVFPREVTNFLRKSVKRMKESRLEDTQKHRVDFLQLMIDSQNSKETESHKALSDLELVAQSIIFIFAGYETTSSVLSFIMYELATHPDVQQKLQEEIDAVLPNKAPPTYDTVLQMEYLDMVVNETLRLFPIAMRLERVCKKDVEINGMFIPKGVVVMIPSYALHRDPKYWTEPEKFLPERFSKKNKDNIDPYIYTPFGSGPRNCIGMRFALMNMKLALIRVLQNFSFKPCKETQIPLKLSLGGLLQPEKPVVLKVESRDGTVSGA
Cytochrome P450 2C9, sequence (P11712 whole entry): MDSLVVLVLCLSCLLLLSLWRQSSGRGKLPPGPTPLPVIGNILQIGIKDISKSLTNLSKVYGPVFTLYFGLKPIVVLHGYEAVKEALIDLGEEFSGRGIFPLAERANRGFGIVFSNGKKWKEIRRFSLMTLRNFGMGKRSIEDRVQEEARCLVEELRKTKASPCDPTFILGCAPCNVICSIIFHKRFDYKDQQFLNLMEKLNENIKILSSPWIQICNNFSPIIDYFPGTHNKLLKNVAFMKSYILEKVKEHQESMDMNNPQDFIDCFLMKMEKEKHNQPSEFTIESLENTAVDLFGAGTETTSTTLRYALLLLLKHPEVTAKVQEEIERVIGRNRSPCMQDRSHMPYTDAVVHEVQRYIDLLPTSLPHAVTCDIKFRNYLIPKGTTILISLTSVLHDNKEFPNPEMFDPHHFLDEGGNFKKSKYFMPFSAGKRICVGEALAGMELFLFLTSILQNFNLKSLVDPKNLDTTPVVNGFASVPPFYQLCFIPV

Compound | MIC50 [1] [µM] | solubility thermodynamic at 24 h [4] [µM] | other results
Oc1nc2ccccc2c(O)c1-c1ccccc1 | 13.2 (≈ 3.13 µg/mL) |  | 
CC(C)Cc1cc(O)c(-c2ccccc2)c(=O)[nH]1 | 1.54 (≈ 0.375 µg/mL) | 550 (≈ 134 µg/mL) | Activity [2]: 0.95 log10CFU; microsomal CLint [3]: 3.4 µL/min/mg; Cmax [5]: 13.2 µM; CC50 [6]: > 20 µM; microsomal CLint [7]: 22 µL/min/mg; AUC (Mus musculus [8]): 27.18 µM·h; Tmax [9]: 0.5 h; IC50 (Cytochrome P450 3A4): > 20 µM; IC50 (Cytochrome P450 2D6): > 20 µM; F (Mus musculus [10]): 55%; half-life [11]: 1.21 h; IC50 [12]: 9.6 µM; microsomal CLint [13]: 20 µL/min/mg; IC50 (Cytochrome P450 2C9): > 20 µM; Vd [14]: 0.46 L/kg
CC1(C)CCC(Cc2cc(O)c(-c3ccccc3)c(=O)[nH]2)CC1 | 0.05 (≈ 0.0156 µg/mL) | 25 (≈ 7.79 µg/mL) | Activity [15]: 2.8 log10CFU; CC50 [6]: > 20 µM; microsomal CLint [7]: 45 µL/min/mg; AUC [16]: 65.8 µM·h; Activity [17]: 1 log10CFU; Activity [18]: 2.5 log10CFU; Tmax [19]: 6 h; Activity [20]: 1.92 log10CFU; clearance [21]: 13.6 mL/min/kg; half-life [11]: 1.13 h; IC50 [12]: 0.57 µM; microsomal CLint [13]: 59 µL/min/mg; Cmax [22]: 13.7 µM; Vd [14]: 0.54 L/kg; bioavailability [23]: 66%
CC(C)Cc1nc(O)c(-c2ccccc2)c(=O)[nH]1 | > 20 |  | 
COc1nc(CC(C)C)cc(O)c1-c1ccccc1 | > 20 |  | 
CC(C)Cc1cc(O)c(-c2ccccc2)c(=O)n1C | 8.1 (≈ 2.08 µg/mL) |  | 
O=c1[nH]c(CC2CCC2)cc(O)c1-c1ccccc1 | 1.19 (≈ 0.304 µg/mL) | 280 (≈ 71.5 µg/mL) | 
CC(C)Cc1cc(NCc2ccccc2)c(-c2ccccc2)c(=O)[nH]1 | > 20 |  | 
COc1ccc(-c2c(O)cc(CC(C)C)[nH]c2=O)cc1 | > 20 |  | 
CC(C)CCc1cc(O)c(-c2ccccc2)c(=O)[nH]1 | 1.51 (≈ 0.389 µg/mL) | 128 (≈ 32.9 µg/mL) | 
O=c1[nH]c(Cc2ccncc2)cc(O)c1-c1ccccc1 | 6.8 (≈ 1.89 µg/mL) | > 1000 | 
CC(C)Cc1cc(O)c(-c2ccccc2)c(=O)n1Cc1ccccc1 | > 20 |  | 
CC(C)Cc1cc(O)c(-c2ccc(Cl)cc2)c(=O)[nH]1 | > 20 |  | 
CC(C)Cc1cc(O)c(-c2cccc(Cl)c2)c(=O)[nH]1 | 2.67 (≈ 0.742 µg/mL) |  | 
CC(C)Cc1cc(O)c(-c2ccccc2Cl)c(=O)[nH]1 | 3.32 (≈ 0.922 µg/mL) |  | 
CC(C)Cc1ccc(-c2ccccc2)c(=O)[nH]1 | > 20 |  | 
CC(C)Cc1cc(N)c(-c2ccccc2)c(=O)[nH]1 | > 20 |  | 
O=c1[nH]c(CC2CC2)cc(O)c1-c1ccccc1 | 4.53 (≈ 1.09 µg/mL) | 891 (≈ 215 µg/mL) | 
CC(C)Cc1cc(O)c(-c2ccc(F)cc2)c(=O)[nH]1 | 6.75 (≈ 1.76 µg/mL) |  | 
Cc1cc(O)c(-c2ccccc2)c(=O)[nH]1 | > 20 | > 1000 | 
CC(C)Cc1cc(NS(C)(=O)=O)c(-c2ccccc2)c(=O)[nH]1 | > 20 |  | 

Compound | MIC50 [1] [µM] | solubility thermodynamic at 24 h [4] [µM] | other results
CC(C)Cc1cc(O)c(-c2ccccn2)c(=O)[nH]1 | > 20 |  | 
CC(C)Cc1cc(O)c(-c2ccccc2)c(=O)n1C(C)C | > 20 |  | 
O=c1[nH]c(CC2CCOCC2)cc(O)c1-c1ccccc1 | 10.1 (≈ 2.88 µg/mL) | > 1000 | 
CC(C)Cc1cc(O)c(-c2cccnc2)c(=O)[nH]1 | > 20 |  | 
O=c1[nH]c(CC2CCCC2)cc(O)c1-c1ccccc1 | 0.92 (≈ 0.248 µg/mL) | 144 (≈ 38.8 µg/mL) | 
CC(C)Cc1cc(O)c(-c2ccncc2)c(=O)[nH]1 | > 20 |  | 
CN(C)Cc1cc(O)c(-c2ccccc2)c(=O)[nH]1 | > 20 | 671 (≈ 164 µg/mL) | 
O=c1[nH]c(Cc2ccccc2)cc(O)c1-c1ccccc1 | 1.4 (≈ 0.388 µg/mL) | 40 (≈ 11.1 µg/mL) | 
O=c1[nH]c(CC2CCC(F)(F)CC2)cc(O)c1-c1ccccc1 | 1.32 (≈ 0.422 µg/mL) | 104 (≈ 33.2 µg/mL) | 
CC(C)Cc1cc(O)c(-c2ccccc2F)c(=O)[nH]1 | 6.31 (≈ 1.65 µg/mL) |  | 
CC(C)Cc1cc(O)c(Cc2ccccc2)c(=O)[nH]1 | > 20 |  | 
COc1ccccc1-c1c(O)cc(CC(C)C)[nH]c1=O | > 20 |  | 
COc1cccc(-c2c(O)cc(CC(C)C)[nH]c2=O)c1 | > 20 |  | 
CC(C)Cc1cc(O)c(C2CCCCC2)c(=O)[nH]1 | > 20 |  | 
COc1cc(CC(C)C)[nH]c(=O)c1-c1ccccc1 | > 20 |  | 
CC(C)Cc1cc(O)c(-c2cccc(F)c2)c(=O)[nH]1 | 2.69 (≈ 0.703 µg/mL) |  | 
CC(C)Cc1cc(O)c(-c2ccccc2)c(=O)o1 | 13.8 (≈ 3.37 µg/mL) |  | 
O=c1[nH]c(CC2CCCCC2)cc(O)c1-c1ccccc1 | 0.16 (≈ 0.0453 µg/mL) | 24 (≈ 6.8 µg/mL) | 
COc1nc2ccc(Br)cc2cc1[C@@H](c1ccccc1)[C@@](O)(CCN(C)C)c1cccc2ccccc12 [BEDAQUILINE] | 0.05 (≈ 0.0278 µg/mL) |  | 
NNC(=O)c1ccncc1 [ISONIAZID] | 0.33 (≈ 0.0453 µg/mL) |  | 
O=[N+]([O-])c1cn2c(n1)OC[C@@H](OCc1ccc(OC(F)(F)F)cc1)C2 [PRETOMANID] | 0.4 (≈ 0.144 µg/mL) |  | 

Source: ChEMBL document CHEMBL3739268, “Structure activity relationships of 4-hydroxy-2-pyridones: A novel class of antituberculosis agents” (Eur J Med Chem, 2015)
